# Yeast growth inh: growth inhibitors of yeast BB579 in restrictive medium, primary screen, yeast lifespan-shortening project, S. cerevisiae. OD615, 48 h. inhibition, % at 10 µM. hit rate 0.51% among 140,000. AID 804, 2007;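 active = inhibition above a set limit, 3 SD over the mean compound inhibition, cut at about 44% in these data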
#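 test system = yeast BB579 (DeaD) | buffer or medium = restrictive CSMM-D medium | doses = single compound dose of 10 µM, 0.25% DMSO final | times = 4 h preincubation and 48 h exposure at 30 °C | technique = culture absorbance at 615 nm | benchmarks = amphotericin B 10 µg/mL, positive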
# Measles CPE: compounds protecting cells from measles virus cytopathic effect, primary screen, measles RdRp inhibitor project, single point, MLSMR library, absorbance; hit rate 1.5% among 140,000; protection (pct of control), % at 4 µM; Measles virus-infected cells, CPE protection; in the data active = protection mostly above about 24%, no sharp cut-off; inactive = mostly below about 26%
# RAM inhibit: inhibitors of the yeast RAM network, primary screen, dse1pr::URA3 reporter, 5-FOA selection; hit rate 1.8% among 190,000; S. cerevisiae dse1pr::URA3 reporter, 5-FOA growth OD615, 2 d; analog-sensitive cbk1-as2 kinase mutant strain; AID 868, 2007; inhibition, % at 50 µM;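 active = inhibition above a set limit, 3 SD over mean compound inhibition, cut at about 8.4% in these data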;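 note: 0% = DMSO-only wells with no growth and 100% = 10 µM 1-NA-PP1 full growth; inhibition rescues growth on 5-FOA so higher OD means more RAM inhibition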
# Yeast lifespan up: compounds extending yeast replicative lifespan, primary screen, S. cerevisiae, OD615 | AID 775, 2007 | S. cerevisiae growth with nicotinamide; deaD strain in restrictive glucose medium | hit rate 0.68% among 130,000 | inhibition of the nicotinamide effect, % at 10 µM;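 active = inhibition above a set limit, placed 3 SD over the median of all compounds, cut at about 26% in these data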;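 note: 0% = nicotinamide-treated wells and 100% = cells grown without nicotinamide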
#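 Measured by: optical density (absorbance) at 615 nm; System: modified budding yeast, DeaD strain; Medium: restrictive CSMM-D dextrose medium; Timing: 4 h preincubation then 48 h treatment at 30 °C.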
# * hit, by the source's call; . = not tested or not shown. In the library only some 3.6% were active in any assay of this set; here they are far more common.
SMILES,Yeast growth inh,Measles CPE,RAM inhibit,Yeast lifespan up
O=C1COc2ccc(C(=O)c3ccccc3C(=O)NCc3ccccc3)cc2N1,-68.6,22.0*,2.2,-1.0
C=C(C)COc1ccc(-c2[nH]ncc2Oc2cccc(OC)c2)c(O)c1,75.2*,5.8,4.0,-30.8
Cc1cccc(C(C(N)=O)c2ncc(C(F)(F)F)cc2Cl)c1 (configuration not stated),.,.,-0.2,.
COC(=O)c1cc(=O)n(CCc2ccc(OC)cc2)c(=Nc2ccc(F)c(Cl)c2)s1,25.0,2.9,9.5*,2.8
COc1ccc(CCNC(=O)CSc2cn(Cc3ccccc3)c3ccccc23)cc1OC,-35.2,3.6,10.1*,9.8
COc1cccc(C2CC(c3ccccc3)=NN2S(=O)(=O)c2ccc(C)cc2)c1OC (configuration not stated),.,.,10.8*,.
CCn1cc(C(=O)N2CCN(c3ccc(C(C)=O)cc3)CC2)c2cc(OC)c(OC)cc2c1=O,.,.,2.0,.
CSc1nnc2c3ccccc3n(Cc3ccccc3)c2n1,-26.1,6.4,0.3,-3.8
Cc1cc(=O)[nH]c(-n2nc(C)cc2C)n1,81.0*,5.2,-1.3,-25.6
COc1ccc2c(C(=O)CN3CCN(c4ccccc4)CC3)c[nH]c2c1,1.9,27.6*,-0.5,-2.6
CCOC(=O)c1cc2c(nc1C)-c1cc(Cl)cc(Cl)c1OC2O (configuration not stated),.,.,2.6,.
CCc1cc2cc3c(cc2nc1SCC(=O)Nc1cc(OC)c(OC)cc1C(=O)O)OCO3,.,.,9.5*,.
O=C(CCC1CCCC1)c1c(O)c2ccccc2oc1=O,-6.7,1.1,0.3,32.5*
CCn1c(=O)c(C(=O)NNS(=O)(=O)c2ccc(C)cc2)c(O)c2ccccc21,-15.4,30.9,1.4,31.5*
COc1ccc(C(=O)/C=C/c2ccc(OC)cc2OC)c(O)c1,.,.,6.5,.
COCCN(C(=O)Cc1cccs1)c1nnc(-c2cccnc2)s1,-23.5,20.1*,3.1,-14.2
NC(=S)NN=C1c2cc(S(=O)(=O)N3CCOCC3)ccc2-c2ccc(S(=O)(=O)N3CCOCC3)cc21,-16.3,2.7,9.9*,4.0
COc1cccc(CNC(=O)CCC2CCCN(C(=O)c3cc(C4CC4)[nH]n3)C2)c1 (configuration not stated),.,.,-0.1,.
CC1(C)Cc2c(C#N)c(NCCc3ccccc3)nc(-c3ccco3)c2CO1,-55.1,52.6*,4.8,-19.6
Cc1oc(CC(C)C)cc1C(=O)Nc1cccc2ccccc12,-51.1,37.1*,8.2,-4.4
COc1ccccc1/C=C(/C(=O)OCC(=O)Nc1ccccc1C)c1ccccc1,-27.3,16.3,3.7,-0.5
CCn1c(SCC(=O)Nc2cc(C)on2)nnc1-c1ccco1,-29.7,34.7*,0.5,-0.6
CCOC(=O)c1cnc(-n2nc(C)cc2C)nc1Nc1ccccc1OC,-32.6,11.6,2.3,-0.1
Cc1ccc2nc(-c3ccccc3)c(CC(=O)O)c(C(=O)O)c2c1,.,.,1.5,.
CCCn1c(N)c(N(CCOC)C(=O)/C=C/c2cccc(Cl)c2)c(=O)[nH]c1=O,.,.,1.7,.
SMILES,Yeast growth inh,Measles CPE,RAM inhibit,Yeast lifespan up
COc1ccccc1NC(=O)c1ccc(COc2ccccc2OC)o1,-32.2,1.1,5.4,-25.4
O=C(COC(=O)c1ccc(Cl)cc1O)NC(=O)C1CCCCC1,.,.,3.5,.
Cc1ccc(/C(N)=N/OC(=O)c2ccc(C)cc2Cl)cc1,57.7*,5.1,1.1,-6.2
CCOc1ccc(-c2[nH]ncc2-c2csc(C)n2)c(O)c1,-12.2,11.9,3.2,0.4
CCn1c(=O)c(C(=O)NNS(=O)(=O)c2ccc(Cl)cc2)c(O)c2ccccc21,-30.3,2.6,0.6,28.2*
O=C(CSc1nnc(-c2cc3ccccc3cc2O)n1Cc1ccco1)c1ccc(F)cc1,-28.8,17.6,8.4*,5.4
COc1ccc(S(=O)(=O)Nc2ccc(N3CCOCC3)nc2)cc1,.,.,4.1,.
COc1cc(/C=N/N=C(N)N)ccc1OCc1ccc(Cl)cc1,.,.,-1.4,.
Cn1c(/N=C/c2c[nH]c3ccccc23)nc2ccccc21,15.7,1.3,1.5,-11.1
COc1ccc(OCCn2c(C)c(/C=N/n3cnnc3)c3ccccc32)cc1,-25.3,16.7,10.0*,-5.4
O=C(NCC(=O)N(c1ccc(F)cc1)C(C(=O)NC1CCCC1)c1cccnc1)c1cccs1 (configuration not stated),.,.,8.9*,.
COc1cc(/C=C/C(=O)O)cc(S(=O)(=O)NC2CC2)c1OC,-10.0,25.8,1.8,10.4
COCCNC(=O)C12CC3CC(C1)CC(c1ccccc1)(C3)C2,.,.,0.7,.
O=C(COc1ccc(Cl)cc1Cl)NCc1ccncc1,-16.2,23.7,0.4,-21.0
CCn1c(CNC(=O)COc2ccc(C(C)C)cc2)nnc1SCC(=O)Nc1cc(F)ccc1C,-5.4,8.3,2.9,-15.0
FC(F)Oc1ccc(NC(=S)NNc2ccnc3cc(Cl)ccc23)cc1,.,.,0.3,.
COc1ccccc1C/C(N)=N/OC(=O)/C=C/c1ccccc1,.,.,0.9,.
Cc1nc2sc(-c3ccccc3)cc2c(=O)n1/N=C/N(C)C,.,.,0.1,.
CC(=NCCc1c(C)[nH]c2ccc(C)cc12)C1=C(O)CC(c2ccccc2)CC1=O (configuration not stated),-11.8,-0.7,3.3,57.7*
O=C(/C=C/c1ccc([N+](=O)[O-])cc1)Nc1cccnc1,-47.9,2.1,1.2,-26.5
CC1=NN(c2ccccc2)C(=O)/C1=C\C=C1\N(C)c2ccccc2C1(C)C,-9.8,58.7*,0.9,-6.5
CCCCSc1nc(O)c(C2OC(=O)c3c2ccc(OC)c3OC)c(=O)n1C (configuration not stated),-37.5,3.1,-0.1,60.9*
Cc1nc2nc3c(c(=O)n2[nH]1)CCCC3,-50.1,29.0*,0.5,-19.1
Cc1cc(=O)oc2cc(OC(=O)CCCCCN3C(=O)c4ccccc4C3=O)ccc12,-50.0,4.8,6.2,31.9*
O=C(CN1C(=O)S/C(=C\c2ccc(F)cc2)C1=O)Nc1cccc(S(=O)(=O)NCc2ccco2)c1,.,.,4.5,.
SMILES,Yeast growth inh,Measles CPE,RAM inhibit,Yeast lifespan up
CN1/C(=C\C(=S)NC(=O)c2cccc(Br)c2)C(C)(C)c2ccccc21,22.4,13.0,8.9*,-2.8
C=CCC1c2cccc(C(=O)O)c2C(=O)N1c1cccc(C)c1 (configuration not stated),61.9*,0.3,-1.9,-5.5
CC1=CS(=O)(=O)CC1SC(=S)N(C)C1CCS(=O)(=O)C1 (configuration not stated),.,.,1.4,.
Cn1cnnc1SCC(=O)Nc1ccc(OC(F)F)cc1,.,.,3.5,.
CN(C)c1nc(OCCOC(=O)COc2ccc(Cl)cc2Cl)nc(N(C)C)n1,-46.8,12.5,0.9,-2.0
CC(CCc1ccccc1)NC(=O)COC(=O)c1ccccc1O (configuration not stated),.,.,1.3,.
CCN(CC)C(=O)CSc1nc(-c2cccs2)cc(-c2cccs2)c1C#N,-28.6,5.3,8.4*,.
COc1cccc(/C=C2\N=C3CCCCCN3C2=O)c1,-38.8,36.2*,0.3,-17.2
Cc1ccc(NC(=O)COC(=O)/C(=C/c2cccs2)c2cccs2)cc1S(=O)(=O)N(C)C,-59.0,18.6,8.9*,10.0
O=C(Cn1cnc2ccc(Cl)cc2c1=O)c1cccs1,13.9,52.2*,2.1,-0.1
